In brackets after ≈: the same amount, converted by molar mass. Activity calls are given as the source filed them. The calls are words filed in the database; no cut-off is given here.
Assays:
Staphylococcus aureus [1] = test: Antibacterial activity against Staphylococcus aureus ATCC 6538P assessed as diameter of zone inhibition measured after 18 hrs by CLSI disc diffusion method; type: functional
In short: (§1)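 Disc diffusion on Mueller-Hinton II agar. Compounds dissolved in DMSO. Strains stored at -80 °C and subcultured twice on tryptic soy agar before testing. Inhibition zones read after 35 °C, 18 h.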

Pseudomonas aeruginosa [2] = test: Antibacterial activity against Pseudomonas aeruginosa ATCC 27853 measured after 18 hrs by CLSI broth dilution method; type: functional; details: ATCC 27853, 18 h
In short: (§2)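 Broth MIC in Mueller-Hinton II broth following CLSI, compounds dissolved in DMSO. Strains subcultured twice on tryptic soy agar before testing. Growth read after 35 °C, 18 h.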

[3] = Dissociation constant, pKa1 of compound in 0.1 M NaOH by potentiometric analysis; type: physicochemical
[4] = tested on: Meyerozyma guilliermondii; test: Antifungal activity against Candida guilliermondii IBA 155 assessed as decrease in fungal cell growth at 0.78 to 12.5 mg/L incubated for 24 hrs by CLSI broth dilution method; type: functional; details: IBA 155, 24 h
In short: (§3)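 Yeast broth dilution in RPMI 1640 with 2% glucose, compounds in DMSO. Yeasts pre-grown on Sabouraud dextrose agar. Growth read after 35 °C, 24 h.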

Pichia kudriavzevii [5] = test: Antifungal activity against Candida krusei ATCC 6258 assessed as decrease in fungal cell growth at 0.78 to 12.5 mg/L incubated for 24 hrs by CLSI broth dilution method; type: functional; details: ATCC 6258, 24 h; in short: as §3
Saccharomyces cerevisiae = test: Antifungal activity against Saccharomyces cerevisiae ATCC 9763 assessed as decrease in fungal cell growth at 0.78 to 12.5 mg/L incubated for 24 hrs by CLSI broth dilution method; type: functional; details: ATCC 9763, 24 h
In short: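 Yeast strain subcultured on Sabouraud dextrose agar for 24–48 h at 30 °C before testing. Compounds dissolved in DMSO.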

Candida albicans = test: Antifungal activity against Candida albicans ATCC 90028 assessed as diameter of zone inhibition incubated for 24 hrs by CLSI disc diffusion method; type: functional
In short: (§4)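 Yeast disc diffusion on Mueller-Hinton agar supplemented with 2% glucose and 0.5 mg/L methylene blue. Compounds in DMSO. Yeasts subcultured on Sabouraud dextrose agar before testing. Zones read after 35 °C, 24 h.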

Candida parapsilosis = test: Antifungal activity against Candida parapsilosis ATCC 22019 assessed as diameter of zone inhibition incubated for 24 hrs by CLSI disc diffusion method; type: functional; in short: as §4
Candida tropicalis = test: Antifungal activity against Candida tropicalis IBA 171 assessed as diameter of zone inhibition incubated for 24 hrs by CLSI disc diffusion method; type: functional; in short: as §4
[6] = tested on: Meyerozyma guilliermondii; test: Antifungal activity against Candida guilliermondii IBA 155 assessed as diameter of zone inhibition incubated for 24 hrs by CLSI disc diffusion method; type: functional; in short: as §4
Pichia kudriavzevii [7] = test: Antifungal activity against Candida krusei ATCC 6258 assessed as diameter of zone inhibition incubated for 24 hrs by CLSI disc diffusion method; type: functional; in short: as §4
Staphylococcus aureus [8] = test: Antibacterial activity against Staphylococcus aureus ATCC 6538P measured after 18 hrs by CLSI broth dilution method; type: functional; in short: as §2
[9] = tested on: Staphylococcus epidermidis; test: Antibacterial activity against Staphylococcus epidermidis ATCC 12228 measured after 18 hrs by CLSI broth dilution method; type: functional; details: ATCC 12228, 18 h; in short: as §2
Enterococcus faecalis = test: Antibacterial activity against Enterococcus faecalis ATCC 29212 measured after 18 hrs by CLSI broth dilution method; type: functional; details: ATCC 29212, 18 h; in short: as §2
[10] = tested on: Staphylococcus epidermidis; test: Antibacterial activity against Staphylococcus epidermidis ATCC 12228 assessed as diameter of zone inhibition measured after 18 hrs by CLSI disc diffusion method; type: functional; in short: as §1
Enterococcus faecium = test: Antibacterial activity against Enterococcus faecium ATCC 6057 assessed as diameter of zone inhibition measured after 18 hrs by CLSI disc diffusion method; type: functional; in short: as §1
Bacillus subtilis = test: Antibacterial activity against Bacillus subtilis ATCC 6633 assessed as diameter of zone inhibition measured after 18 hrs by CLSI disc diffusion method; type: functional; in short: as §1
Escherichia coli [11] = test: Antibacterial activity against Escherichia coli ATCC 25922 measured after 18 hrs by CLSI broth dilution method; type: functional; details: ATCC 25922, 18 h; in short: as §2
Klebsiella pneumoniae [12] = test: Antibacterial activity against Klebsiella pneumoniae ATCC 13883 measured after 18 hrs by CLSI broth dilution method; type: functional; details: ATCC 13883, 18 h; in short: as §2
Proteus mirabilis [13] = test: Antibacterial activity against Proteus mirabilis ATCC 12453 measured after 18 hrs by CLSI broth dilution method; type: functional; details: ATCC 12453, 18 h; in short: as §2
Acinetobacter baumannii [14] = test: Antibacterial activity against Acinetobacter baumannii ATCC 19606 measured after 18 hrs by CLSI broth dilution method; type: functional; details: ATCC 19606, 18 h; in short: as §2
Escherichia coli [15] = test: Antibacterial activity against Escherichia coli ATCC 25922 assessed as diameter of zone inhibition measured after 18 hrs by CLSI disc diffusion method; type: functional; in short: as §1
Enterobacter cloacae [16] = test: Antibacterial activity against Enterobacter cloacae DSM 6234 assessed as diameter of zone inhibition measured after 18 hrs by CLSI disc diffusion method; type: functional; in short: as §1
Pseudomonas aeruginosa [17] = test: Antibacterial activity against Pseudomonas aeruginosa ATCC 27853 assessed as diameter of zone inhibition measured after 18 hrs by CLSI disc diffusion method; type: functional, organism-based; in short: as §1
Acinetobacter baumannii [18] = test: Antibacterial activity against Acinetobacter baumannii ATCC 19606 assessed as diameter of zone inhibition measured after 18 hrs by CLSI disc diffusion method; type: functional; in short: as §1
Burkholderia cepacia = test: Antibacterial activity against Burkholderia cepacia ATCC 25416 assessed as diameter of zone inhibition measured after 18 hrs by CLSI disc diffusion method; type: functional; in short: as §1
[19] = tested on: Bordetella bronchiseptica; test: Antibacterial activity against Bordetella bronchiseptica ATCC 4617 assessed as diameter of zone inhibition measured after 18 hrs by CLSI disc diffusion method; type: functional; in short: as §1
Escherichia coli [20] = test: Antibacterial activity against Escherichia coli ATCC 25922 assessed as fold reduction of MIC in presence of efflux pump inhibitor PAbetaN incubated for 18 hrs by CLSI broth microdilution method; type: functional
In short: (§5)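 MICs determined with and without PAβN at 50 mg/L in Mueller-Hinton broth containing 1 mM MgSO₄. 2-fold serial dilutions per CLSI. Fold change taken from the paired MICs after 35 °C, 18 h.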

Klebsiella pneumoniae [21] = test: Antibacterial activity against Klebsiella pneumoniae ATCC 13883 assessed as fold reduction of MIC in presence of efflux pump inhibitor PAbetaN incubated for 18 hrs by broth microdilution method; type: functional; in short: as §5
Proteus mirabilis [22] = test: Antibacterial activity against Proteus mirabilis ATCC 12453 assessed as fold reduction of MIC in presence of efflux pump inhibitor PAbetaN incubated for 18 hrs by broth microdilution method; type: functional; in short: as §5
Enterobacter cloacae [23] = test: Antibacterial activity against Enterobacter cloacae DSM 6234 assessed as fold reduction of MIC in presence of efflux pump inhibitor PAbetaN incubated for 18 hrs by broth microdilution method; type: functional; in short: as §5
Serratia marcescens [24] = test: Antibacterial activity against Serratia marcescens ATCC 13880 assessed as fold reduction of MIC in presence of efflux pump inhibitor PAbetaN incubated for 18 hrs by broth microdilution method; type: functional; in short: as §5
Acinetobacter baumannii [25] = test: Antibacterial activity against Acinetobacter baumannii ATCC 19606 assessed as fold reduction of MIC in presence of efflux pump inhibitor PAbetaN incubated for 18 hrs by broth microdilution method; type: functional; in short: as §5
Serratia marcescens [26] = details: ATCC 13880

Row | Compound | diameter of the inhibition zone (DIZ) (Staphylococcus aureus [1]) | MIC (Pseudomonas aeruginosa [2]) [µg/mL] | pKa [3] | MIC [4] [µg/mL] | MIC (Pichia kudriavzevii [5]) [µg/mL] | MIC (Saccharomyces cerevisiae) [µg/mL] | diameter of the inhibition zone (DIZ) (Candida albicans) | diameter of the inhibition zone (DIZ) (Candida parapsilosis) | diameter of the inhibition zone (DIZ) (Candida tropicalis) | diameter of the inhibition zone (DIZ) [6] | diameter of the inhibition zone (DIZ) (Pichia kudriavzevii [7]) | MIC (Staphylococcus aureus [8]) [µg/mL] | MIC [9] [µg/mL] | MIC (Enterococcus faecalis) [µg/mL] | diameter of the inhibition zone (DIZ) [10] [mm] | diameter of the inhibition zone (DIZ) (Enterococcus faecium) | diameter of the inhibition zone (DIZ) (Bacillus subtilis) [mm] | MIC (Escherichia coli [11]) [µg/mL] | MIC (Klebsiella pneumoniae [12]) [µg/mL] | MIC (Proteus mirabilis [13]) [µg/mL] | further results
1 | C[Si]1(C)OB(O)c2cc3c(c(F)c21)COB3O | 20 mm | > 400 | 6.3 | 400 (≈ 1590 µM) | > 400 | 100 (≈ 397 µM) | inactive | inactive | inactive | inactive | inactive | 3.12 (≈ 12.4 µM) | 6.25 (≈ 24.8 µM) | 100 (≈ 397 µM) | 34 | 16 mm | 29 | 400 (≈ 1590 µM) | > 400 | > 400 | MIC (Acinetobacter baumannii [14]): > 400 µg/mL; diameter of the inhibition zone (DIZ) (Escherichia coli [15]): inactive; diameter of the inhibition zone (DIZ) (Enterobacter cloacae [16]): inactive; diameter of the inhibition zone (DIZ) (Pseudomonas aeruginosa [17]): inactive; diameter of the inhibition zone (DIZ) (Acinetobacter baumannii [18]): inactive; diameter of the inhibition zone (DIZ) (Burkholderia cepacia): inactive; diameter of the inhibition zone (DIZ) [19]: 13 mm; fold change (FC) (Escherichia coli [20]): 16; fold change (FC) (Klebsiella pneumoniae [21]): 32; fold change (FC) (Proteus mirabilis [22]): 8; fold change (FC) (Enterobacter cloacae [23]): 64; fold change (FC) (Serratia marcescens [24]): 16; fold change (FC) (Acinetobacter baumannii [25]): 8; DIZ (Serratia marcescens [26]): inactive
2 | C[Si]1(C)OB(O)c2ccccc21 | inactive | > 200 | 7.9 | 25 (≈ 140 µM) | 25 (≈ 140 µM) | 3.12 (≈ 17.5 µM) | inactive | 11 mm | inactive | 12 mm | inactive | 200 (≈ 1120 µM) | 50 (≈ 281 µM) | > 200 | 28 | inactive | 14 | > 200 | > 200 | > 200 | MIC (Acinetobacter baumannii [14]): > 200 µg/mL; diameter of the inhibition zone (DIZ) (Escherichia coli [15]): inactive; diameter of the inhibition zone (DIZ) (Enterobacter cloacae [16]): inactive; diameter of the inhibition zone (DIZ) (Pseudomonas aeruginosa [17]): inactive; diameter of the inhibition zone (DIZ) (Acinetobacter baumannii [18]): inactive; diameter of the inhibition zone (DIZ) (Burkholderia cepacia): inactive; diameter of the inhibition zone (DIZ) [19]: inactive; fold change (FC) (Escherichia coli [20]): 4; fold change (FC) (Klebsiella pneumoniae [21]): 2; fold change (FC) (Proteus mirabilis [22]): 0; fold change (FC) (Enterobacter cloacae [23]): 4; fold change (FC) (Serratia marcescens [24]): 0; fold change (FC) (Acinetobacter baumannii [25]): 4; DIZ (Serratia marcescens [26]): inactive
